Results: ChEMBL document CHEMBL5154669, “G-Quadruplex DNA as a Target in Pathogenic Bacteria: Efficacy of an Extended Naphthalene Diimide Ligand and Its Mode of Action” (J Med Chem, 2022)

How the values were obtained:
[1] = system: DNA; experiment: Stabilization of Escherichia coli in G-quadruplex DNA GGT GGG GAG GGG TAA GGG G assessed as change in melting temperature at 10 uM incubated for 16 hrs by FRET method; type: nucleic-acid assay; conditions: in the assay text read “by CD melting method” for “by FRET method”
Procedure, shortened: (§1)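 Readout was CD melting, not FRET: 2.5 μM oligonucleotide in 10 mM lithium cacodylate pH 7.4 with KCl set per sequence (initial Tm 60-70 °C). Annealed 95 °C 5 min, cooled to room temperature over 4 h, then ligand 10 μM (4 equiv) equilibrated 16 h at 20 °C. Ellipticity at 260 nm tracked every 0.1 °C, 20-95 °C at 5 °C/min; Tm by van't Hoff two-state fit.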

[2] = system: Enterococcus faecalis; experiment: Bacteriostatic activity against Enterococcus faecalis V583 assessed as inhibition of bacterial growth; type: functional
Procedure, shortened: (§2)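 A standard MIC plate (128–2 μM, cMHB, 20 h, 37 °C) was read at OD600. Each well then seeded at 10% a fresh compound-free cMHB plate, grown another 20 h at 37 °C and read at OD600. No growth at the same concentration in both plates counted as bactericidal. Growth above the MIC counted as bacteriostatic. Done in triplicate.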

[3] = system: Pseudomonas aeruginosa; experiment: Antimicrobial activity against Pseudomonas aeruginosa LMG 6395 assessed as inhibition of bacterial growth in presence of D11 incubated for 20 hrs; conditions: LMG 6395, 20 h
[4] = system: Escherichia coli; experiment: Antibacterial activity against Escherichia coli LMG 8223; type: functional, organism-based; conditions: DDE = dose-dependent effect
Procedure, shortened: (§3)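 Cultures were inoculated at 2% and grown at 37 °C, with OD600 read every 5 min for 8 h. NDI-10 was added at exponential-phase onset (~3 h). Concentrations were 32, 16, 8 and 4 μM for E. coli, and 16, 8, 4 and […] μM for the Gram-positive strains.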

[5] = system: Enterococcus faecalis; experiment: Antimicrobial activity against Enterococcus faecalis V583 assessed as inhibition of bacterial growth in presence of D11 incubated for 20 hrs; conditions: V583, 20 h
[6] = system: Klebsiella aerogenes; experiment: Antimicrobial activity against Enterobacter aerogenes LMG 02094 assessed as inhibition of bacterial growth in presence of D11 incubated for 20 hrs; conditions: LMG 02094, 20 h
[7] = system: DNA; experiment: Stabilization of Escherichia coli in G-quadruplex DNA GGG GGA GGA GGA CGG GGG assessed as melting temperature at 10 uM incubated for 16 hrs by […]; type: nucleic-acid assay; procedure, shortened: as §1
[8] = system: Pseudomonas aeruginosa; experiment: Antibacterial activity against Pseudomonas aeruginosa LMG 6395 assessed as inhibition of bacterial growth incubated for 20 hrs by CLSI based broth microdilution method; type: functional
Procedure, shortened: (§4)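 Broth microdilution in cation-adjusted Mueller-Hinton broth following CLSI guidelines. DMSO stocks were at 10 mM; compounds were twofold serially diluted over 128 to 2 μM. The inoculum was at 5 × 10⁵, prepared from colonies grown 20 h at 37 °C and adjusted to 0.5 McFarland. Plates ran 20 h at 37 °C with OD600 read-out. MIC was the lowest concentration inhibiting visible growth, in triplicate.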

[9] = system: Enterococcus faecalis; experiment: Antibacterial activity against Enterococcus faecalis LMG 16216 assessed as inhibition of bacterial growth incubated for 20 hrs by CLSI based broth microdilution method; type: functional; procedure, shortened: as §4
[10] = system: Bacillus cereus; experiment: Antimicrobial activity against Bacillus cereus ATCC 10987 assessed as inhibition of bacterial growth in presence of D11 incubated for 20 hrs; conditions: ATCC 10987, 20 h
[11] = system: Acinetobacter baumannii; experiment: Antimicrobial activity against Acinetobacter baumannii LMG 01041 assessed as inhibition of bacterial growth in presence of D11 incubated for 20 hrs; conditions: LMG 01041, 20 h
[12] = system: DNA; experiment: Stabilization of Staphylococcus aureus in G Quadruplex DNA GGGGCTAATTGGGGCTGGTGG assessed as change in melting temperature at 10 uM incubated for 16 hrs by […]; type: nucleic-acid assay; procedure, shortened: as §1
[13] = system: Staphylococcus aureus; experiment: Antibacterial activity against Staphylococcus aureus LMG 8224 infected in Galleria mellonella assessed as survival at 5 to 10 mg/kg after 3 days; conditions: dose 5-10 mg/kg, time 3 day
[14] = system: DNA; experiment: Stabilization of Escherichia coli in G-quadruplex DNA GGG GCG GGG TGG GTT GG assessed as change in melting temperature at 10 uM incubated for 16 hrs by CD melting method
[15] = system: DNA; experiment: Stabilization of Staphylococcus aureus in G-quadruplex DNA GGA AGG AGG GGT GAC AGG G assessed as melting temperature at 10 uM incubated for 16 hrs […]; type: nucleic-acid assay; procedure, shortened: as §1
[16] = system: Staphylococcus aureus; experiment: Antibacterial activity against Staphylococcus aureus LMG 8224; type: functional, organism-based; conditions: DDE = dose-dependent effect; procedure, shortened: as §3
[17] = system: Bacillus cereus; experiment: Antibacterial activity against Bacillus cereus ATCC 14579 assessed as inhibition of bacterial growth incubated for 20 hrs by CLSI based broth microdilution method; type: functional; procedure, shortened: as §4
[18] = system: DNA; experiment: Stabilization of Staphylococcus aureus in G-quadruplex DNA GGGTTTGGGGCGGCGGTTGG assessed as change in melting temperature at 10 uM incubated for 16 hrs by FRET method; type: nucleic-acid assay; conditions: in the assay text read “by CD melting method” for “by FRET method”
[19] = system: Klebsiella aerogenes; experiment: Antibacterial activity against Enterobacter aerogenes LMG 02094 assessed as inhibition of bacterial growth incubated for 20 hrs by CLSI based broth microdilution method; type: functional; procedure, shortened: as §4
[20] = system: Enterococcus faecium; experiment: Antimicrobial activity against Enterococcus faecium LMG 16003 assessed as inhibition of bacterial growth in presence of D11 incubated for 20 hrs; conditions: LMG 16003, 20 h
[21] = system: Enterobacter cloacae; experiment: Antimicrobial activity against Enterobacter cloacae LMG 02783 assessed as inhibition of bacterial growth in presence of D11 incubated for 20 hrs; conditions: LMG 02783, 20 h
[22] = system: Staphylococcus aureus; experiment: Antibacterial activity against Staphylococcus aureus LMG 8224 assessed as inhibition of bacterial growth incubated for 20 hrs by CLSI based broth microdilution method; type: functional; procedure, shortened: as §4
[23] = system: Staphylococcus aureus; experiment: Antibacterial activity against Staphylococcus aureus LMG 15975 assessed as inhibition of bacterial growth incubated for 20 hrs by CLSI based broth microdilution method; type: functional; procedure, shortened: as §4
[24] = system: DNA; experiment: Stabilization of Escherichia coli in G-quadruplex DNA GGG GGA GGA GGA CGG GGG assessed as change in melting temperature at 10 uM incubated for 16 hrs by FRET method; type: nucleic-acid assay; conditions: in the assay text read “by CD melting method” for “by FRET method”; procedure, shortened: as §1
[25] = system: Klebsiella aerogenes; experiment: Bacteriostatic activity against Enterobacter aerogenes LMG 02094 assessed as inhibition of bacterial growth; type: functional; procedure, shortened: as §2
[26] = system: Enterococcus faecium; experiment: Antibacterial activity against Enterococcus faecium LMG 11423 assessed as inhibition of bacterial growth incubated for 20 hrs by CLSI based broth microdilution method; conditions: LMG 11423, 20 h
[27] = system: Salmonella enterica; experiment: Antimicrobial activity against Salmonella enterica LMG 07233 assessed as inhibition of bacterial growth in presence of D11 incubated for 20 hrs; conditions: LMG 07233, 20 h

Q: How did the ΔTm [1] turn out when `CN(C)CCCn1c(=O)c2ccc3c(=O)n(CCCN(C)C)c(=O)c4c5[nH]c6ccccc6[nH]c5c(c1=O)c2c34.O=C(O)C(F)(F)F.O=C(O)C(F)(F)F` was run?
A: 31 °C

Q: And the MIC [2]?
A: 64 µM

Q: And the MIC [3]?
A: 4 µM

Q: And the Activity [4]?
A: Dde

Q: And the MIC [5]?
A: 4 µM

Q: What about the MIC [6] of the same molecule?
A: 8 µM

Q: And the Tm [7]?
A: > 95 °C

Q: What about the MIC [8] of the same molecule?
A: 128 µM

Q: What about the MIC [9] of the same molecule?
A: 4 µM

Q: And the MIC [10]?
A: 8 µM

Q: And the MIC [11]?
A: 8 µM

Q: What about the ΔTm [12] of the same molecule?
A: 27.3 °C

Q: What about the Activity [13] of the same molecule?
A: 70%

Q: What about the ΔTm [14] of the same molecule?
A: 18.8 °C

Q: What about the Tm [15] of the same molecule?
A: > 95 °C

Q: What about the Activity [16] of the same molecule?
A: Dde

Q: And the MIC [17]?
A: 8 µM

Q: What about the ΔTm [18] of the same molecule?
A: > 35.6 °C

Q: What about the MIC [19] of the same molecule?
A: 32 µM

Q: What about the MIC [20] of the same molecule?
A: 4 µM

Q: What about the MIC [21] of the same molecule?
A: 8 µM

Q: And the MIC [22]?
A: 16 µM

Q: And the MIC [23]?
A: 16 µM

Q: And the ΔTm [24]?
A: > 24.8 °C

Q: And the MIC [25]?
A: > 128 µM

Q: And the MIC [26]?
A: 4 µM

Q: What about the MIC [27] of the same molecule?
A: < 0.5 µM
